Measurements: ChEMBL document CHEMBL2331229, “Extracellular signal-regulated kinases (ERK) inhibitors from Aristolochia yunnanensis” (J Nat Prod, 2013)
Activity calls are given as the source filed them. The rule behind the calls is not given here.

Assays:
[1] = target: MAP kinase p38 (Homo sapiens) (UniProt O15264+Q15759+Q16539+P53778); test: Inhibition of p38 phosphorylation in human HeLa cells at 20 uM after 3 hrs by Western blotting analysis; format: cell-based
Method in brief: (§1)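 HeLa cells exposed to 20 μM compound for 3 h. Lysed in Tris pH 7.4/NaCl/NP-40/deoxycholate/SDS buffer with protease and phosphatase inhibitors, protein by BCA. Then 20 μg protein on 8–10% SDS-PAGE, transferred to nitrocellulose and blocked with 5% milk. Primary antibodies overnight at 4 °C, detection by chemiluminescence. Phospho-ERK1/2, -JNK and -p38 quantified by densitometry (n = 3, ANOVA).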

[2] = target: T1, Mitogen-activated protein kinase; ERK1/ERK2 (Homo sapiens) (UniProt P27361+P28482); test: Inhibition of ERK1/2 phosphorylation in human HeLa cells at 20 uM after 3 hrs by Western blotting analysis; format: cell-based; method in brief: as §1
T1 sequence (P27361 whole entry, looked up): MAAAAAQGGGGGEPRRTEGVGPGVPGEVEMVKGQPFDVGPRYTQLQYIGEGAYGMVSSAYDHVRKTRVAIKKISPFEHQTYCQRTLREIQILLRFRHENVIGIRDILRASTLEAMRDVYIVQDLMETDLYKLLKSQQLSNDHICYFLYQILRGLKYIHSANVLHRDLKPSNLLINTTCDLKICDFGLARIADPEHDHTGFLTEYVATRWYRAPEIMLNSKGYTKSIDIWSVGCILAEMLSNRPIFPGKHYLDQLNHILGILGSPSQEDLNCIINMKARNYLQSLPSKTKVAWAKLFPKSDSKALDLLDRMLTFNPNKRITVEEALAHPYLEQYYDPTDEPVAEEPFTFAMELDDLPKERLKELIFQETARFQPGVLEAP
T1 sequence (P28482 whole entry, looked up): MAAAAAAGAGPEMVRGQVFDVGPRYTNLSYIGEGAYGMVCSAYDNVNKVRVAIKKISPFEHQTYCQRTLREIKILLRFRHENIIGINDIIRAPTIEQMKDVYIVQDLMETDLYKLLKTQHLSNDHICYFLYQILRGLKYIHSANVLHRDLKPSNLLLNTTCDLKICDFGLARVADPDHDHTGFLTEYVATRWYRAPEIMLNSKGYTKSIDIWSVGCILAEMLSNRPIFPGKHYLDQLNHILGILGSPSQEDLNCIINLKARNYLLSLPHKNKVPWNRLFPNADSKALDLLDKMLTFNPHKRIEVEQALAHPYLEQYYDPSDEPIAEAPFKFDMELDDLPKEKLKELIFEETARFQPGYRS

[3] = target: c-Jun N-terminal kinase, JNK (Homo sapiens) (UniProt P45983+P53779+P45984); test: Inhibition of JNK phosphorylation in human HeLa cells at 20 uM after 3 hrs by Western blotting analysis; format: cell-based; method in brief: as §1
HeLa = test: Cytotoxicity against human HeLa cells assessed as decrease in cell viability at 50 uM after 48 hrs by WST-8-based colorimetric assay; format: functional
Method in brief: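 HeLa cells in 96-well plates given 50 μM compound for 48 h. Viability read with CCK-8: phenol red-free DMEM containing 10% WST-8 added, 1 h at 37 °C, then OD at 450 nm. Computed from the mean of three wells (n = 3, ANOVA).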

[4] = target: T1, Mitogen-activated protein kinase; ERK1/ERK2 (Homo sapiens); test: Inhibition of ERK1/2 phosphorylation in human HeLa cells after 3 hrs by Western blotting analysis; format: cell-based
Method in brief: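 HeLa cells exposed to compound at indicated concentrations (2.5 to 40 μM range) for 3 h, with PD98059 as positive control. Lysate protein (20 μg) was run on SDS-PAGE and Western blotted for phospho-ERK1/2. Blots were quantified by densitometry (n = 3, ANOVA).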

Compound | inhibition [1] | inhibition [2] | inhibition [3] | Activity (HeLa) | inhibition [4]
C/C1=C\CC/C(C=O)=C\[C@H]2[C@@H](C[C@H]1O)C2(C)C | inactive | Active | inactive |  | 
C/C1=C\CC/C(C=O)=C\[C@@H]2[C@@H](CC1)C2(C)C | inactive | Active | inactive |  | 
C=C(C)[C@H]1C/C=C(\C)[C@@H](O)CCC2=C[C@H]1OC2=O |  |  |  | Active | 
CC(=O)OC[C@]1(C)[C@@H]2/C=C(/C=O)CC/C=C(\C)CC[C@H]21 | inactive | Active | inactive |  | 
COC(=O)[C@]1(C)[C@@H]2/C=C(/C=O)CC/C=C(\C)CC[C@H]21 |  |  |  | Active | 
C[C@@H]1CC(=O)C=C2CC[C@@H]3[C@@H](C3(C)C)[C@]21C | inactive |  | inactive |  | Dose-dependent effect
C=C(C)[C@H]1CCC(=C)[C@@H](O)CCC2=C[C@H]1OC2=O | inactive | Active | inactive |  | 
COc1cccc(-c2cc(=O)c3ccccc3o2)c1N |  | Active |  |  | 
C/C1=C\CC/C(C=O)=C\[C@@H]2[C@@H](CC1)[C@]2(C)CO |  |  |  | Active | 
CC1(C)[C@@H]2CC[C@@]3(C)O[C@@H]3CC/C(C=O)=C\[C@@H]21 | inactive | Active | inactive |  | 
CC(=O)O[C@H]1/C=C(\C=O)CC/C=C(\C)CC/C=C(\C)C1 |  |  |  | Active | 
C=C(C)[C@H]1CC[C@]2(C)[C@@H]([N+](=O)[O-])CC[C@@]23C(=O)O[C@@H]1[C@@H]3O | inactive | Active | inactive |  | 
C/C1=C\CCC2=C[C@H](C/C(C)=C/CC1)OC2=O | inactive |  | inactive |  | Dose-dependent effect
C/C1=C\CCC2=CC(O)(C/C(C)=C/CC1)OC2=O (racemic) | inactive | Active | inactive | inactive | 
C=C(C)[C@H]1CC/C(C)=C/CCC2=C[C@H]1OC2=O | inactive | Active | inactive |  | 
